Test results as given in ChEMBL document CHEMBL2202986, “Guaianolide sesquiterpene lactones, a source to discover agents that selectively inhibit acute myelogenous leukemia stem and progenitor cells” (J Med Chem, 2012).

Experiments:
[1] = Drug degradation at pH 7.4 assessed as release of PTL after 3 hrs; format: physicochemical; conditions: buffer, pH 7.4, 3 h
HL-60 = experiment: Cytotoxicity against human HL60 cells after 18 hrs by annexin-V labeling-based flow cytometry; format: functional, cell-based; conditions: HL-60, 18 h
[2] = Cytotoxicity against human HL60/A cells after 18 hrs by annexin-V labeling-based flow cytometry; format: functional, cell-based
[3] = Cytotoxicity against human leukemia stem/progenitor cells assessed as viable CD34+ cells at 10 uM after 18 hrs by annexin-V labeling-based flow cytometry; format: functional, CD34+ cell
[4] = Cytotoxicity against human leukemia cells assessed as cell viability at 10 uM after 18 hrs by annexin-V labeling-based flow cytometry
[5] = Cytotoxicity against human leukemia stem/progenitor cells assessed as viable CD34+ cells at 5 uM after 18 hrs by annexin-V labeling-based flow cytometry; format: functional, CD34+ cell
Outline: (§1)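 Primary leukemia cells from AML patient blood were treated for 18 h in serum-free IMDM, then stained with CD34-APC and CD38-PECy7 for 30 min. After washing in cold PBS, cells were labelled with Annexin-V–FITC/PI for 15 min at room temperature and read by flow cytometry. Viability of total and CD34⁺ cells was normalized to untreated controls (mean, SD).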

[6] = Cytotoxicity against human leukemia stem/progenitor cells assessed as cell viability at 5 uM after 18 hrs by annexin-V labeling-based flow cytometry; format: functional; conditions: in the assay text read “leukemia cells” for “leukemia stem/progenitor cells”, read-out: Activity; outline: as §1

Drug degradation [1] | Structure (SMILES) | IC50 (HL-60) [µM] | IC50 [2] [µM] | Activity [3] [%] | viability at 10 µM [4] [%] | Activity [5] [%] | viability at 5 µM [6] [%]
Not Active | C/C1=C\CC[C@@]2(C)O[C@@H]2[C@H]2OC(=O)[C@@H](Cn3cc(-c4cccc(N)c4)nn3)[C@@H]2CC1 | > 50 | > 100 | – | – | – | –
Not Active | C/C1=C\CC[C@@]2(C)O[C@@H]2[C@H]2OC(=O)[C@@H](Cn3cc(-c4ccccc4)nn3)[C@@H]2CC1 | > 50 | > 100 | – | – | – | –
Not Active | C/C1=C\CC[C@@]2(C)O[C@@H]2[C@H]2OC(=O)[C@@H](Cn3cc(CCCCO)nn3)[C@@H]2CC1 | > 50 | > 100 | – | – | – | –
Not Active | C/C1=C\CC[C@@]2(C)O[C@@H]2[C@H]2OC(=O)[C@@H](Cn3cc(CO)nn3)[C@@H]2CC1 | > 50 | > 100 | – | – | – | –
Active | C/C1=C\CC[C@@]2(C)O[C@@H]2[C@H]2OC(=O)[C@@H](CN=[N+]=[N-])[C@@H]2CC1 | 4.3 | 5.9 | 17.5 | 22.8 | 28.4 | 31.5
– | C=C1C(=O)O[C@H]2[C@H]1CCC(C)=C1CC[C@@](C)(OC)[C@@H]12 | 9.9 | 10.2 | 2.1 | 10.8 | 25.5 | 34.1
– | CC1=C2CC[C@@](C)(O)[C@@H]2[C@H]2OC(=O)[C@@H](CN=[N+]=[N-])[C@@H]2CC1 | 6.2 | 6.7 | 11.2 | 53.1 | 26.3 | 64.3
– | CC1=C2CC[C@@](C)(O)[C@@H]2[C@H]2OC(=O)[C@@H](C)[C@@H]2CC1 | > 50 | > 50 | 74.4 | 70.8 | 83.1 | 85
– | C=C1C(=O)O[C@@H]2[C@@H]3[C@@H](CC[C@@]3(C)O)[C@](C)(OC)CC[C@@H]12 | 9.4 | 11.2 | 76.3 | 75.2 | 95.8 | 96.5
– | C=C1CC[C@H]2C(=C)C(=O)O[C@@H]2[C@]2(O)[C@@H]1CC[C@@H]2C | 4.5 | 6.4 | 44.5 | 49.7 | 67.9 | 70.7
– | C=C1C(=O)O[C@@H]2C=C(CCC(C)=O)[C@@H](C)CC[C@@H]12 | > 50 | > 50 | 70.9 | 72 | 81.5 | 83.2
